This is an account of results in ChEMBL document CHEMBL1909561, “Stable and orally bio-available pro-drugs of CPS11” (Bioorg Med Chem Lett, 2011).

The source made the active and inactive calls. No cut-off for these calls is given here.

Series [1] concerns MX1. Kind of series: Antitumor activity against human MX1 cells xenografted in mouse at 65 mg/kg, ip for 5 days. Format: functional, organism-based. More on the design: dose 65 mg/kg. In short, it runs like this: (§1)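 Mice implanted subcutaneously in the right flank with 1–2 mm³ MX-1 tumor fragments. Dosing began on day 7, at about 200 mm³ tumor size. Five mice per group: vehicle; 65 mg/kg once daily for five consecutive days; or that regimen plus Taxol 5 mg/kg iv once on day 7. Read-outs were tumor growth inhibition rate, survival and body weight.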
Background: A xenograft is tissue or cells of one species grown in another, often human tumour cells in immunodeficient mice.

Series [2] concerns MX1. Description: Potentiation of taxol-induced antitumor activity against human MX1 cells xenografted in mouse at 65 mg/kg, ip for 5 days co-administered with taxol at 5 mg/kg, iv on day 7 post challenge. Format: functional, organism-based. In short, it runs like this: as §1
Another series has as its system ECV-304. Kind of series: (§2) Antiproliferative activity against human ECV304 cells assessed as growth inhibition after 72 hrs by MTT assay. Format: cell-based. Particulars: for IC50: Homo sapiens, ECV-304, 72 h; for growth inhibition (GI): human, ecv-304, 72 h. In short, it runs like this:
(§3)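 ECV-304 grown in RPMI 1640 with 10% bovine serum, seeded 6000 cells/well and left to attach overnight at 37 °C, 5% CO₂. Medium then replaced by fresh medium with 1% FBS plus test agent or DMSO vehicle for 72 h. MTT added for a further 4 h, absorbance read at 535 nm. Duplicate wells, three independent repeats.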
On the technique in general: Tetrazolium dyes change colour on reduction, which living cells bring about.

Series [3] has as its system HUVEC. Kind of series: Antiproliferative activity against human HUVEC at 195 uM after 24 hrs. Format: cell-based. In short, it runs like this:
(§4)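 HUVECs in M199 with 20% bovine serum and 20 ng/mL bFGF, seeded at 20,000 cells/well onto Matrigel that had gelled 30 min at 37 °C, left to attach overnight. Medium changed to one containing test agent or vehicle (0.5% DMSO) and cultured 24 h at 37 °C, 5% CO₂. Each well photographed and counted.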

Series [4] in a line: Stability of the compound in aqueous solution after 8 hrs. Format: physicochemical. Particulars: buffer. In short, it runs like this: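 Stability followed in aqueous solution over 8 h.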
Series [5] in a line: Aqueous solubility of the compound after 8 hrs by UV spectroscopy. Format: physicochemical.
A short description of series [6]: Stability of the compound assessed as purity after 2 months by HPLC method (reference value: 99.3%). Format: physicochemical. Particulars: 1461 h.
The nature of series [7]: Toxicity in ip dosed nude mouse administered for 2 weeks. Format: organism-based. Particulars: in vivo.
Series [8] in a line: Antitumor activity against human Lung cancer cells in metastasis model. The series is classed as functional, Cancer cell lines.
In a further series the test system is PC-3. Kind of series: Antitumor activity against human PC3 cells in xenograft model. The series is classed as functional.
Series [9] is described as follows: Stability of the compound after 1 month by HPLC method (reference value: 91.6%). Particulars: read-out: Stability. The series is classed as physicochemical.
Series [10] relates to MX1. Description: Antitumor activity against human MX1 cells implanted subcutaneously in mouse at 5 mg/kg, iv administered on day 7 post challenge. Format: functional. In short, it runs like this:
as §1

Series [11] in a line: Bioavailability in intragastrically administered rat. Format: ADME, organism-based. Particulars: in vivo, po. In short, it runs like this: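 Single intragastric dose given to rats; oral bioavailability determined.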
Series [12] concerns Mus musculus. Kind of series: Toxicity in mouse assessed as mouse survival at 65 mg/kg, ip for 5 days co-administered with taxol at 5 mg/kg, iv on day 7 post challenge. The series is classed as organism-based. Particulars: in vivo, 120 h. In short, it runs like this:
(§5)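 Mice bearing MX-1 human breast tumour fragments (1–2 mm³, implanted subcutaneously in the right flank), five per group. Treatment began on day 7 after inoculation, at a tumour size of about 200 mm³. Groups received vehicle, test compound at 65 mg/kg once daily for five consecutive days, or the same schedule plus Taxol 5 mg/kg iv once on day 7. Survival and body weight loss were monitored.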

A short description of series [13]: Stability of the compound assessed as purity after 2 months by HPLC method (reference value: 98.9%). The series is classed as physicochemical. Particulars: 1461 h.
For series [14], the system named is Mus musculus. Kind of series: Toxicity in mouse assessed as body weight loss at 65 mg/kg, ip for 5 days co-administered with taxol at 5 mg/kg, iv on day 7 post challenge. The series is classed as organism-based. Particulars: in vivo, 120 h. In short, it runs like this:
as §5

Another series relates to Rattus norvegicus. Kind of series: Prodrug activation in IV dosed rat assessed as formation of CPS11. Format: organism-based. Particulars: in vivo.
A short description of series [15]: as §2. The series is classed as cell-based, ECV-304. Particulars: human, ECV304 cells; read-out: GI. In short, it runs like this: as §3
Series [16] concerns HUVEC. Description: Antiproliferative activity against human HUVEC assessed as tube formation at 195 uM after 24 hrs. Format: cell-based. In short, it runs like this:
as §4

As for `O=C(OCN1C(=O)CCC(N2C(=O)c3ccccc3C2=O)C1=O)c1cccnc1` (stereo not drawn) [listing 1 of 2 here], the outcome with MX1 [1] was inactive. In addition, in the series on MX1 [2], the outcome was Active.
By IC50 is commonly meant the point on the concentration scale where inhibition reaches its midpoint. On to `O=C(OCN1C(=O)CCC(N2C(=O)c3ccccc3C2=O)C1=O)c1ccccn1` (stereo not drawn), for which, in the series on ECV-304, the IC50 was 100 nM and the “growth inhibition (GI)” value was “Dose-dependent effect”. The Activity in the series with HUVEC [3] is recorded as 88%.
One may read the solubility as how much of the substance goes into solution per volume. A low value points to little dissolved substance. `Cl.O=C(OCN1C(=O)CCC(N2C(=O)c3ccccc3C2=O)C1=O)c1cccnc1` (stereo not drawn): the Stability result in series [4] and in series [6] was “Stable” in each case. This compound also gave a solubility at 8 h in series [5] of 1480 µg/mL.
In series [7], `O=C1CCC(N2C(=O)c3ccccc3C2=O)C(=O)N1CO` (stereo not drawn) gave an MTD at 336 h of 100 mg/kg. The entries for the “inhibition (INH)” value (in series [8]; in the series on PC-3) were 87% and 90%, respectively. Further, in series [9], the remaining at 730.5 h is 58.9%.
Take `CC(=O)O[C@H]1C(=O)[C@@]2(C)[C@H]([C@H](OC(=O)c3ccccc3)[C@]3(O)C[C@H](OC(=O)[C@H](O)[C@@H](NC(=O)c4ccccc4)c4ccccc4)C(C)=C1C3(C)C)[C@]1(OC(C)=O)CO[C@@H]1C[C@@H]2O` [PACLITAXEL]: the Activity in the series with MX1 [10] was found to be 33.1%.
The bioavailability is the share of a dose that reaches the circulation, judged against a reference dose that is usually intravenous. Low readings indicate poor availability, high ones good availability. For the compound `O=C(OCN1C(=O)CCC(N2C(=O)c3ccccc3C2=O)C1=O)c1cccnc1.O=S(=O)(O)c1ccccc1` (stereo not drawn), the Stability entry in series [4] and in [13] was “Stable” each time. The bioavailability in series [11] was 60.7%. Moreover, the Activity entry is “Non-toxic” with Mus musculus [12], “Non-toxic” in the series on Mus musculus [14] and “Active” in the series with Rattus norvegicus. This compound also yielded a solubility at 8 h in series [5] of 840 µg/mL.
As to `O=C(OCN1C(=O)CCC(N2C(=O)c3ccccc3C2=O)C1=O)c1cccnc1` (stereo not drawn) [listing 2 of 2 here], in the series with ECV-304, the half-inhibitory concentration (IC50) was 120 nM and the “growth inhibition (GI)” value is on record as “Dose-dependent effect”. In the series with HUVEC [3], this compound displayed an Activity of 88%.
The corresponding values for `O=C(OCN1C(=O)CCC(N2C(=O)c3ccccc3C2=O)C1=O)c1ccncc1` (stereo not drawn) are 180 nM, “Dose-dependent effect” and 88%.
`O=C1CCC(N2C(=O)c3ccccc3C2=O)C(=O)N1` (stereo not drawn) [THALIDOMIDE]: the inhibition at 72 h in series [15] is 40%. Moreover, the Activity in the series with HUVEC [16] is on record as 53%.
